Results taken from ChEMBL document CHEMBL2390927, “Design, synthesis and antimicrobial evaluation of novel benzimidazole type of Fluconazole analogues and their synergistic effects with Chloromycin, Norfloxacin and Fluconazole” (2013).
Converted amounts (≈) assume the structure as drawn.

Tests used:
[1] = system: Escherichia coli; experiment: Antibacterial activity against Escherichia coli JM109 after 24 hrs by two-fold serial dilution method; format: functional; conditions: JM109, 24 h
[2] = system: Staphylococcus aureus; experiment: Antibacterial activity against Staphylococcus aureus ATCC 6538 after 24 hrs by two-fold serial dilution method; format: functional; conditions: ATCC 6538, 24 h
[3] = system: Bacillus; experiment: Antibacterial activity against Bacillus proteus ATCC 13315 after 24 hrs by two-fold serial dilution method; format: functional; conditions: ATCC 13315, 24 h
Outline: (§1)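 MIC taken as the lowest concentration giving complete growth inhibition, by standard two-fold serial dilution in 96-well plates following NCCLS. Stocks in DMSO, diluted in Mueller–Hinton broth. Inoculum adjusted with sterile saline to 1 × 10⁵ CFU. DMSO with inoculum and no drug served as solvent control. Growth read visually and spectrophotometrically, in triplicate.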

[4] = system: Salmonella typhi; experiment: Antibacterial activity against Bacillus typhi after 24 hrs by two-fold serial dilution method; format: functional, Salmonella enterica subsp. enterica serovar Typhi; conditions: Salmonella enterica
Outline: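 Two-fold serial dilution in 96-well plates following NCCLS; compounds dissolved in DMSO as stocks, then diluted in Mueller-Hinton broth; bacterial suspension adjusted with sterile saline to 1 × 10⁵ CFU; MIC taken as lowest concentration completely inhibiting growth, monitored visually and spectrophotometrically; DMSO-plus-inoculum well as solvent control; triplicate.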

[5] = system: Micrococcus luteus; experiment: Antibacterial activity against Micrococcus luteus ATCC 4698 after 24 hrs by two-fold serial dilution method; format: functional; conditions: ATCC 4698, 24 h; outline: as §1
[6] = system: Staphylococcus aureus; experiment: Antibacterial activity against methicillin-resistant Staphylococcus aureus N315 after 24 hrs by two-fold serial dilution method; format: functional; conditions: N315, 24 h
[7] = system: Aspergillus flavus; experiment: Antifungal activity against Aspergillus flavus after 24 hrs by two-fold serial dilution method; format: functional
Outline: (§2)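 Spore suspension in sterile distilled water from one-day-old cultures on Sabouraud agar, final 1–5 × 10³ spore mL⁻¹. Compound stocks diluted in sterile RPMI 1640 as two-fold serial dilutions in microdilution plates. MIC is the lowest concentration completely inhibiting growth. Growth monitored visually and spectrophotometrically, in triplicate.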

[8] = system: Bacillus subtilis; experiment: Antibacterial activity against Bacillus subtilis ATCC 21216 after 24 hrs by two-fold serial dilution method; format: functional; conditions: ATCC 21216, 24 h; outline: as §1
[9] = system: Candida; experiment: Antifungal activity against Candida mycoderma after 24 hrs by two-fold serial dilution method; format: functional; outline: as §2
[10] = system: Cyberlindnera jadinii; experiment: Antifungal activity against Candida utilis after 24 hrs by two-fold serial dilution method; format: functional; conditions: Williopsis jadinii; outline: as §2
[11] = system: Candida albicans; experiment: Antifungal activity against Candida albicans ATCC 76615 after 24 hrs by two-fold serial dilution method; format: functional; conditions: ATCC 76615, 24 h; outline: as §2
[12] = system: Saccharomyces cerevisiae; experiment: Antifungal activity against Saccharomyces cerevisiae after 24 hrs by two-fold serial dilution method; format: functional; outline: as §2
[13] = system: Pseudomonas aeruginosa; experiment: Antibacterial activity against Pseudomonas aeruginosa ATCC 27853 after 24 hrs by two-fold serial dilution method; format: functional; conditions: ATCC 27853, 24 h; outline: as §1

SMILES | MIC [1] [µg/mL] | MIC [2] [µg/mL] | MIC [3] [µg/mL] | MIC [4] [µg/mL] | MIC [5] [µg/mL] | MIC [6] [µg/mL] | MIC [7] [µg/mL] | MIC [8] [µg/mL] | MIC [9] [µg/mL] | MIC [10] [µg/mL] | MIC [11] [µg/mL] | MIC [12] [µg/mL] | MIC [13] [µg/mL]
Fc1ccccc1N(Cc1ccc(Cl)c(Cl)c1)Cc1nc2ccccc2[nH]1 | 32 (≈ 79.9 µM) | 64 (≈ 160 µM) | 64 (≈ 160 µM) | 128 (≈ 320 µM) | 128 (≈ 320 µM) | 128 (≈ 320 µM) | 64 (≈ 160 µM) | 32 (≈ 79.9 µM) | 32 (≈ 79.9 µM) | 32 (≈ 79.9 µM) | 32 (≈ 79.9 µM) | 64 (≈ 160 µM) | 64 (≈ 160 µM)
CC(=O)c1cc2ccc(OCc3ccc(CN(Cc4nc5ccccc5[nH]4)c4ccc(C)cc4)cc3)cc2oc1=O | 128 (≈ 235 µM) | 128 (≈ 235 µM) | 256 (≈ 471 µM) | 128 (≈ 235 µM) | 128 (≈ 235 µM) | 64 (≈ 118 µM) | 64 (≈ 118 µM) | 64 (≈ 118 µM) | 128 (≈ 235 µM) | 64 (≈ 118 µM) | 64 (≈ 118 µM) | 32 (≈ 58.9 µM) | 128 (≈ 235 µM)
Clc1ccc(NCc2nc3ccccc3[nH]2)cc1 | 32 (≈ 124 µM) | 64 (≈ 248 µM) | 64 (≈ 248 µM) | 128 (≈ 497 µM) | 32 (≈ 124 µM) | 32 (≈ 124 µM) | 64 (≈ 248 µM) | 64 (≈ 248 µM) | 64 (≈ 248 µM) | 32 (≈ 124 µM) | 64 (≈ 248 µM) | 64 (≈ 248 µM) | 128 (≈ 497 µM)
Cc1cc(=O)oc2cc(OCCCCCCN(Cc3nc4ccccc4[nH]3)c3ccc(F)cc3)ccc12 | 128 (≈ 256 µM) | 32 (≈ 64.1 µM) | 64 (≈ 128 µM) | 64 (≈ 128 µM) | 128 (≈ 256 µM) | 128 (≈ 256 µM) | 32 (≈ 64.1 µM) | 16 (≈ 32 µM) | 32 (≈ 64.1 µM) | 16 (≈ 32 µM) | 16 (≈ 32 µM) | 32 (≈ 64.1 µM) | 16 (≈ 32 µM)
Fc1ccc(N(Cc2nc3ccccc3[nH]2)Cc2ccc(Cl)cc2Cl)cc1 | 128 (≈ 320 µM) | 32 (≈ 79.9 µM) | 32 (≈ 79.9 µM) | 64 (≈ 160 µM) | 64 (≈ 160 µM) | 64 (≈ 160 µM) | 64 (≈ 160 µM) | 64 (≈ 160 µM) | 64 (≈ 160 µM) | 32 (≈ 79.9 µM) | 32 (≈ 79.9 µM) | 64 (≈ 160 µM) | 64 (≈ 160 µM)
Cc1ccc(N(Cc2nc3ccccc3[nH]2)Cc2ccc(Cl)cc2Cl)cc1 | 32 (≈ 80.7 µM) | 64 (≈ 161 µM) | 32 (≈ 80.7 µM) | 64 (≈ 161 µM) | 128 (≈ 323 µM) | 64 (≈ 161 µM) | 128 (≈ 323 µM) | 32 (≈ 80.7 µM) | 128 (≈ 323 µM) | 64 (≈ 161 µM) | 64 (≈ 161 µM) | 64 (≈ 161 µM) | 64 (≈ 161 µM)
Cc1ccc(N(Cc2ccc(Cl)c(Cl)c2)Cc2nc3ccccc3[nH]2)cc1 | 64 (≈ 161 µM) | 32 (≈ 80.7 µM) | 128 (≈ 323 µM) | 64 (≈ 161 µM) | 64 (≈ 161 µM) | 64 (≈ 161 µM) | 128 (≈ 323 µM) | 128 (≈ 323 µM) | 128 (≈ 323 µM) | 64 (≈ 161 µM) | 128 (≈ 323 µM) | 128 (≈ 323 µM) | 128 (≈ 323 µM)
CCCCCCCCCCCCN(Cc1nc2ccccc2[nH]1)c1ccc(C)cc1 | 128 (≈ 316 µM) | 64 (≈ 158 µM) | 64 (≈ 158 µM) | 64 (≈ 158 µM) | 64 (≈ 158 µM) | 128 (≈ 316 µM) | 64 (≈ 158 µM) | 128 (≈ 316 µM) | 16 (≈ 39.4 µM) | 32 (≈ 78.9 µM) | 64 (≈ 158 µM) | 64 (≈ 158 µM) | 128 (≈ 316 µM)
Cc1ccc(N(Cc2ccc([N+](=O)[O-])cc2)Cc2nc3ccccc3[nH]2)cc1 | 64 (≈ 172 µM) | 32 (≈ 85.9 µM) | 64 (≈ 172 µM) | 64 (≈ 172 µM) | 128 (≈ 344 µM) | 256 (≈ 687 µM) | 128 (≈ 344 µM) | 64 (≈ 172 µM) | 64 (≈ 172 µM) | 64 (≈ 172 µM) | 128 (≈ 344 µM) | 64 (≈ 172 µM) | 64 (≈ 172 µM)
OC(Cn1cncn1)(Cn1cncn1)c1ccc(F)cc1F [FLUCONAZOLE] | – | – | – | – | – | – | 256 (≈ 836 µM) | – | 4 (≈ 13.1 µM) | 8 (≈ 26.1 µM) | 1 (≈ 3.27 µM) | 16 (≈ 52.2 µM) | –
CCn1cc(C(=O)O)c(=O)c2cc(F)c(N3CCNCC3)cc21 [NORFLOXACIN] | 1 (≈ 3.13 µM) | 8 (≈ 25.1 µM) | 4 (≈ 12.5 µM) | 1 (≈ 3.13 µM) | 1 (≈ 3.13 µM) | 1 (≈ 3.13 µM) | – | 2 (≈ 6.26 µM) | – | – | – | – | 1 (≈ 3.13 µM)
O=C(N[C@H](CO)[C@H](O)c1ccc([N+](=O)[O-])cc1)C(Cl)Cl [CHLORAMPHENICOL] | – | 8 (≈ 24.8 µM) | 32 (≈ 99 µM) | 32 (≈ 99 µM) | 8 (≈ 24.8 µM) | – | – | 32 (≈ 99 µM) | – | – | – | – | –
